{"source": "paper PMC9486889", "about": "(Japanese Journal of Clinical Oncology, 2022)", "assay": "Phase I dose-escalation: DLT/MTD and treatment-emergent adverse events", "assay_type": "in vivo, Japanese patients", "procedure,_shortened": "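Open-label, non-randomized 3+3 dose escalation, starting at 30 mg oral BIW with planned escalation to 50 mg, in continuous 4-week cycles. The DLT window was 28 days from first dose. DLTs were grade 4 hematologic toxicity, grade ≥3 febrile neutropenia, grade 3 thrombocytopenia with significant bleeding, other grade ≥3 non-hematologic toxicity, or troponin rising on 3 consecutive days. AEs were coded by MedDRA 19.1 and graded by CTCAE 4.03.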"}
{"smiles": "Nc1cc(F)ccc1NC(=O)c1ccc(CNC(=O)/C=C/c2cccnc2)cc1", "note": "[HBI-8000, tucidinostat]", "values": [{"measurement": "Grade 4 TEAE: Thrombocytopenia", "setting": "40 mg BIW (N = 7)", "result": "0 (0) n (%)"}, {"measurement": "Grade 4 TEAE: White blood cell count decreased", "setting": "40 mg BIW (N = 7)", "result": "0 (0) n (%)"}, {"measurement": "Number of patients with at least one related TEAE", "setting": "40 mg BIW (N = 7)", "result": "7 (100) n (%)"}, {"measurement": "TEAE: Abdominal pain", "setting": "40 mg BIW (N = 7)", "result": "1 (14.3) n (%)"}, {"measurement": "TEAE: Anaemia", "setting": "40 mg BIW (N = 7)", "result": "0 (0) n (%)"}, {"measurement": "TEAE: Back pain", "setting": "40 mg BIW (N = 7)", "result": "2 (28.6) n (%)"}, {"measurement": "TEAE: C-reactive protein increased", "setting": "40 mg BIW (N = 7)", "result": "1 (14.3) n (%)"}, {"measurement": "TEAE: Decreased appetite", "setting": "40 mg BIW (N = 7)", "result": "2 (28.6) n (%)"}, {"measurement": "TEAE: Diarrhoea", "setting": "40 mg BIW (N = 7)", "result": "1 (14.3) n (%)"}, {"measurement": "TEAE: Dysgeusia", "setting": "40 mg BIW (N = 7)", "result": "1 (14.3) n (%)"}, {"measurement": "TEAE: Fatigue", "setting": "40 mg BIW (N = 7)", "result": "1 (14.3) n (%)"}, {"measurement": "TEAE: Headache", "setting": "40 mg BIW (N = 7)", "result": "1 (14.3) n (%)"}, {"measurement": "TEAE: Hypertriglyceridaemia", "setting": "40 mg BIW (N = 7)", "result": "1 (14.3) n (%)"}, {"measurement": "TEAE: Hyperuricaemia", "setting": "40 mg BIW (N = 7)", "result": "0 (0) n (%)"}, {"measurement": "TEAE: Hypocalcaemia", "setting": "40 mg BIW (N = 7)", "result": "3 (42.9) n (%)"}, {"measurement": "TEAE: Hypokalaemia", "setting": "40 mg BIW (N = 7)", "result": "1 (14.3) n (%)"}, {"measurement": "TEAE: Insomnia", "setting": "40 mg BIW (N = 7)", "result": "1 (14.3) n (%)"}, {"measurement": "TEAE: Nasopharyngitis", "setting": "40 mg BIW (N = 7)", "result": "2 (28.6) n (%)"}, {"measurement": "TEAE: Nausea", "setting": "40 mg BIW (N = 7)", "result": "2 (28.6) n (%)"}, {"measurement": "TEAE: Neutropenia", "setting": "40 mg BIW (N = 7)", "result": "2 (28.6) n (%)"}, {"measurement": "TEAE: Neutrophil count decreased", "setting": "40 mg BIW (N = 7)", "result": "0 (0) n (%)"}, {"measurement": "TEAE: Platelet count decreased", "setting": "40 mg BIW (N = 7)", "result": "3 (42.9) n (%)"}, {"measurement": "TEAE: Pyrexia", "setting": "40 mg BIW (N = 7)", "result": "2 (28.6) n (%)"}, {"measurement": "TEAE: Thrombocytopenia", "setting": "40 mg BIW (N = 7)", "result": "4 (57.1) n (%)"}, {"measurement": "TEAE: Weight decreased", "setting": "40 mg BIW (N = 7)", "result": "2 (28.6) n (%)"}, {"measurement": "TEAE: White blood cell count decreased", "setting": "40 mg BIW (N = 7)", "result": "1 (14.3) n (%)"}, {"measurement": "Incidence of thrombocytopenia", "setting": "40 mg BIW cohort", "result": 57.1, "unit": "%"}, {"measurement": "TEAEs that led to dose reduction or dose delay", "setting": "40 mg BIW cohort", "result": "four"}, {"measurement": "TEAEs that led to treatment discontinuation", "setting": "40 mg BIW cohort", "result": "four"}, {"measurement": "Grade 3: Number of patients with at least one TEAE", "setting": "Total (N = 14)", "result": "9 (64.3) n (%)"}, {"measurement": "Grade 3 TEAE: Abdominal pain", "setting": "Total (N = 14)", "result": "1 (7.1) n (%)"}, {"measurement": "Grade 3 TEAE: Alanine aminotransferase increased", "setting": "Total (N = 14)", "result": "1 (7.1) n (%)"}, {"measurement": "Grade 3 TEAE: Anaemia", "setting": "Total (N = 14)", "result": "1 (7.1) n (%)"}, {"measurement": "Grade 3 TEAE: Blood creatine phosphokinase increased", "setting": "Total (N = 14)", "result": "1 (7.1) n (%)"}, {"measurement": "Grade 3 TEAE: Enterocolitis", "setting": "Total (N = 14)", "result": "1 (7.1) n (%)"}, {"measurement": "Grade 3 TEAE: Erythema multiforme", "setting": "Total (N = 14)", "result": "1 (7.1) n (%)"}, {"measurement": "Grade 3 TEAE: Erythema nodosum", "setting": "Total (N = 14)", "result": "1 (7.1) n (%)"}, {"measurement": "Grade 3 TEAE: Hyperglycaemia", "setting": "Total (N = 14)", "result": "1 (7.1) n (%)"}, {"measurement": "Grade 3 TEAE: Hypertriglyceridaemia", "setting": "Total (N = 14)", "result": "1 (7.1) n (%)"}, {"measurement": "Grade 3 TEAE: Lymphocyte count decreased", "setting": "Total (N = 14)", "result": "1 (7.1) n (%)"}, {"measurement": "Grade 3 TEAE: Neutropenia", "setting": "Total (N = 14)", "result": "1 (7.1) n (%)"}, {"measurement": "Grade 3 TEAE: Neutrophil count decreased", "setting": "Total (N = 14)", "result": "2 (14.3) n (%)"}, {"measurement": "Grade 3 TEAE: Parkinsonism", "setting": "Total (N = 14)", "result": "1 (7.1) n (%)"}, {"measurement": "Grade 3 TEAE: Pyrexia", "setting": "Total (N = 14)", "result": "1 (7.1) n (%)"}, {"measurement": "Grade 3 TEAE: Rash generalized", "setting": "Total (N = 14)", "result": "1 (7.1) n (%)"}, {"measurement": "Grade 3 TEAE: Thrombocytopenia", "setting": "Total (N = 14)", "result": "2 (14.3) n (%)"}, {"measurement": "Grade 3 TEAE: White blood cell count decreased", "setting": "Total (N = 14)", "result": "2 (14.3) n (%)"}, {"measurement": "Grade 4: Number of patients with at least one TEAE", "setting": "Total (N = 14)", "result": "2 (14.3) n (%)"}, {"measurement": "Grade 4 TEAE: Abdominal pain", "setting": "Total (N = 14)", "result": "0 (0) n (%)"}, {"measurement": "Grade 4 TEAE: Alanine aminotransferase increased", "setting": "Total (N = 14)", "result": "0 (0) n (%)"}, {"measurement": "Grade 4 TEAE: Anaemia", "setting": "Total (N = 14)", "result": "0 (0) n (%)"}, {"measurement": "Grade 4 TEAE: Blood creatine phosphokinase increased", "setting": "Total (N = 14)", "result": "0 (0) n (%)"}, {"measurement": "Grade 4 TEAE: Enterocolitis", "setting": "Total (N = 14)", "result": "0 (0) n (%)"}, {"measurement": "Grade 4 TEAE: Erythema multiforme", "setting": "Total (N = 14)", "result": "0 (0) n (%)"}, {"measurement": "Grade 4 TEAE: Erythema nodosum", "setting": "Total (N = 14)", "result": "0 (0) n (%)"}, {"measurement": "Grade 4 TEAE: Hyperglycaemia", "setting": "Total (N = 14)", "result": "0 (0) n (%)"}, {"measurement": "Grade 4 TEAE: Hypertriglyceridaemia", "setting": "Total (N = 14)", "result": "0 (0) n (%)"}, {"measurement": "Grade 4 TEAE: Lymphocyte count decreased", "setting": "Total (N = 14)", "result": "0 (0) n (%)"}, {"measurement": "Grade 4 TEAE: Neutropenia", "setting": "Total (N = 14)", "result": "2 (14.3) n (%)"}, {"measurement": "Grade 4 TEAE: Neutrophil count decreased", "setting": "Total (N = 14)", "result": "0 (0) n (%)"}, {"measurement": "Grade 4 TEAE: Parkinsonism", "setting": "Total (N = 14)", "result": "0 (0) n (%)"}, {"measurement": "Grade 4 TEAE: Pyrexia", "setting": "Total (N = 14)", "result": "0 (0) n (%)"}, {"measurement": "Grade 4 TEAE: Rash generalized", "setting": "Total (N = 14)", "result": "0 (0) n (%)"}, {"measurement": "Grade 4 TEAE: Thrombocytopenia", "setting": "Total (N = 14)", "result": "0 (0) n (%)"}, {"measurement": "Grade 4 TEAE: White blood cell count decreased", "setting": "Total (N = 14)", "result": "0 (0) n (%)"}, {"measurement": "Number of patients with at least one related TEAE", "setting": "Total (N = 14)", "result": "13 (92.9) n (%)"}, {"measurement": "TEAE: Abdominal pain", "setting": "Total (N = 14)", "result": "2 (14.3) n (%)"}, {"measurement": "TEAE: Anaemia", "setting": "Total (N = 14)", "result": "5 (35.7) n (%)"}, {"measurement": "TEAE: Back pain", "setting": "Total (N = 14)", "result": "2 (14.3) n (%)"}, {"measurement": "TEAE: C-reactive protein increased", "setting": "Total (N = 14)", "result": "2 (14.3) n (%)"}, {"measurement": "TEAE: Decreased appetite", "setting": "Total (N = 14)", "result": "3 (21.4) n (%)"}, {"measurement": "TEAE: Diarrhoea", "setting": "Total (N = 14)", "result": "4 (28.6) n (%)"}, {"measurement": "TEAE: Dysgeusia", "setting": "Total (N = 14)", "result": "3 (21.4) n (%)"}, {"measurement": "TEAE: Fatigue", "setting": "Total (N = 14)", "result": "4 (28.6) n (%)"}, {"measurement": "TEAE: Headache", "setting": "Total (N = 14)", "result": "2 (14.3) n (%)"}, {"measurement": "TEAE: Hypertriglyceridaemia", "setting": "Total (N = 14)", "result": "2 (14.3) n (%)"}, {"measurement": "TEAE: Hyperuricaemia", "setting": "Total (N = 14)", "result": "2 (14.3) n (%)"}, {"measurement": "TEAE: Hypocalcaemia", "setting": "Total (N = 14)", "result": "3 (21.4) n (%)"}, {"measurement": "TEAE: Hypokalaemia", "setting": "Total (N = 14)", "result": "3 (21.4) n (%)"}, {"measurement": "TEAE: Insomnia", "setting": "Total (N = 14)", "result": "2 (14.3) n (%)"}, {"measurement": "TEAE: Nasopharyngitis", "setting": "Total (N = 14)", "result": "2 (14.3) n (%)"}, {"measurement": "TEAE: Nausea", "setting": "Total (N = 14)", "result": "3 (21.4) n (%)"}, {"measurement": "TEAE: Neutropenia", "setting": "Total (N = 14)", "result": "3 (21.4) n (%)"}, {"measurement": "TEAE: Neutrophil count decreased", "setting": "Total (N = 14)", "result": "2 (14.3) n (%)"}, {"measurement": "TEAE: Platelet count decreased", "setting": "Total (N = 14)", "result": "6 (42.9) n (%)"}, {"measurement": "TEAE: Pyrexia", "setting": "Total (N = 14)", "result": "3 (21.4) n (%)"}, {"measurement": "TEAE: Thrombocytopenia", "setting": "Total (N = 14)", "result": "6 (42.9) n (%)"}, {"measurement": "TEAE: Weight decreased", "setting": "Total (N = 14)", "result": "3 (21.4) n (%)"}, {"measurement": "TEAE: White blood cell count decreased", "setting": "Total (N = 14)", "result": "4 (28.6) n (%)"}, {"measurement": "Neutrophil count decreased leading to dose reduction or dose delay", "setting": "all 14 patients", "result": 14.3, "unit": "%"}, {"measurement": "Patients with at least one TEAE", "setting": "all 14 patients", "result": 92.9, "unit": "%"}, {"measurement": "Platelet count decreased leading to dose reduction or dose delay", "setting": "all 14 patients", "result": 28.6, "unit": "%"}, {"measurement": "TEAEs that led to dose reduction or dose delay", "setting": "all 14 patients", "result": 57.1, "unit": "%"}, {"measurement": "TEAEs that led to treatment discontinuation", "setting": "all 14 patients", "result": 42.9, "unit": "%"}, {"measurement": "Recommended phase II dose (RP2D)", "setting": "oral", "result": 40, "unit": "mg BIW"}, {"measurement": "Maximum tolerated dose (MTD)", "setting": "oral, 4-week cycles", "result": 40, "unit": "mg BIW"}]}
